# According to ChEMBL document CHEMBL1147105, “In vitro and in vivo activities of PD 0305970 and PD 0326448, new bacterial gyrase/topoisomerase inhibitors with potent antibacterial activities versus multidrug-resistant gram-positive and fastidious organism groups” (2007):
# Experiments:
# Format in all cases: functional
# [1] = test system: Cutibacterium acnes; assay: Antibacterial activity against Propionibacterium acnes
# [2] = test system: Listeria monocytogenes; assay: Antibacterial activity against Listeria monocytogenes
# Summary of the method: (§1)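 Broth microdilution MIC following CLSI guidelines, in cation-adjusted Mueller-Hinton broth containing 3% lysed horse blood, incubated at 35°C. Clinical isolates with identity confirmed. Reported as MIC range, MIC50 and MIC90.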
# [3] = test system: Hoylesella oralis; assay: Antibacterial activity against Prevotella oralis
# Summary of the method: (§2)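 Anaerobic broth microdilution MIC following CLSI guidelines, in supplemented Brucella broth. Run in an anaerobe chamber under 5% CO2, 5% H2 and 90% N2 at 35°C, and read after 48 h. Reported as MIC range, MIC50 and MIC90.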
# [4] = test system: Peptoniphilus asaccharolyticus; assay: Antibacterial activity against Peptostreptococcus asaccharolyticus; summary of the method: as §2
# [5] = test system: Fusobacterium necrophorum; assay: Antibacterial activity against Fusobacterium necrophorum; summary of the method: as §2
# [6] = test system: Morganella morganii; assay: Antibacterial activity against Morganella morganii
# Summary of the method: (§3)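 Broth microdilution MIC following CLSI guidelines, in cation-adjusted Mueller-Hinton broth, incubated at 35°C. Recent clinical isolates and reference strains, with identity confirmed by automated and standard microbiological methods. Results reported as MIC range, MIC50 and MIC90.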
# [7] = test system: Streptococcus agalactiae; assay: Antibacterial activity against Streptococcus agalactiae; summary of the method: as §1
# [8] = test system: Prevotella buccae; assay: Antibacterial activity against Prevotella buccae; conditions: Segatella buccae; summary of the method: as §2
# [9] = test system: Neisseria meningitidis; assay: Antibacterial activity against Neisseria meningitidis
# Summary of the method: (§4)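 MIC by broth microdilution in gonococcal broth, incubated at 35°C in 5% CO2. Reported as MIC range, MIC50 and MIC90.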
# [10] = test system: Enterococcus faecium; assay: Antibacterial activity against VanA-resistant Enterococcus faecium
# Summary of the method: (§5)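 Broth microdilution MIC per CLSI guidelines, incubated at 35°C. Cation-adjusted Mueller-Hinton broth for nonfastidious organisms and staphylococci. Streptococci tested in the same broth with 3% lysed horse blood. Anaerobes tested in supplemented Brucella broth inside an anaerobe chamber (5% CO2, 5% H2, 90% N2), read after 48 h. Strains were mainly recent clinical isolates with confirmed identity.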
# [11] = test system: Proteus mirabilis; assay: Antibacterial activity against Proteus mirabilis; summary of the method: as §3
# [12] = test system: Enterococcus faecalis; assay: Antibacterial activity against beta-lactamase positive Enterococcus faecalis
# Summary of the method: (§6)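 MIC by CLSI broth microdilution for nonfastidious organisms, in cation-adjusted Mueller-Hinton broth incubated at 35°C.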
# [13] = test system: Staphylococcus aureus; assay: Antibacterial activity against oxacillin-susceptible Staphylococcus aureus; summary of the method: as §6
# [14] = test system: Haemophilus influenzae; assay: Antibacterial activity against beta-lactamase positive Haemophilus influenzae
# Summary of the method: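 Broth microdilution MIC following CLSI guidelines, in Haemophilus test medium at 35°C.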
# [15] = test system: Staphylococcus aureus; assay: Antibacterial activity against oxacillin and levofloxacin-resistant Staphylococcus aureus; summary of the method: as §5
# [16] = test system: Enterobacter cloacae; assay: Antibacterial activity against Enterobacter cloacae; summary of the method: as §3
# [17] = test system: Streptococcus pneumoniae; assay: Antibacterial activity against penicillin-intermediate resistant Streptococcus pneumoniae; summary of the method: as §5
# [18] = test system: Streptococcus salivarius; assay: Antibacterial activity against Streptococcus salivarius
# Summary of the method: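 Broth microdilution MIC following CLSI guidelines, in cation-adjusted Mueller-Hinton broth with 3% lysed horse blood. Plates incubated at 35°C. Clinical isolates and reference strains, with identity confirmed by standard microbiological methods.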
# [19] = test system: Klebsiella aerogenes; assay: Antibacterial activity against Enterobacter aerogenes; summary of the method: as §3
# [20] = test system: Klebsiella pneumoniae; assay: Antibacterial activity against beta-lactamase positive Klebsiella pneumoniae; summary of the method: as §6
# [21] = test system: Shigella dysenteriae; assay: Antibacterial activity against Shigella dysenteriae
# [22] = test system: Shigella flexneri; assay: Antibacterial activity against Shigella flexneri; summary of the method: as §3
# [23] = test system: Bacteroides ovatus; assay: Antibacterial activity against Bacteroides ovatus; summary of the method: as §2
# [24] = test system: Neisseria gonorrhoeae; assay: Antibacterial activity against Neisseria gonorrhoeae; summary of the method: as §4
# [25] = test system: Prevotella corporis; assay: Antibacterial activity against Prevotella corporis; summary of the method: as §2
# [26] = test system: Klebsiella oxytoca; assay: Antibacterial activity against Klebsiella oxytoca; summary of the method: as §3
# [27] = test system: Parabacteroides distasonis; assay: Antimicrobial activity against Bacteroides distasonis
# Summary of the method: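 Anaerobic broth microdilution MIC following CLSI guidelines, in supplemented Brucella broth. Incubated at 35°C in a chamber under 5% CO2, 5% H2 and 90% N2. Read after 48 h.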
# [28] = test system: Staphylococcus saprophyticus; assay: Antibacterial activity against Staphylococcus saprophyticus; summary of the method: as §3
# [29] = test system: Streptococcus pneumoniae; assay: Antibacterial activity against penicillin-resistant Streptococcus pneumoniae; summary of the method: as §5
# [30] = test system: Anaerococcus prevotii; assay: Antibacterial activity against Peptostreptococcus prevotii; summary of the method: as §2
# [31] = test system: Proteus vulgaris; assay: Antibacterial activity against Proteus vulgaris; summary of the method: as §3
# [32] = test system: Moraxella catarrhalis; assay: Antibacterial activity against beta-lactamase negative Moraxella catarrhalis
# [33] = test system: Staphylococcus epidermidis; assay: Antibacterial activity against oxacillin-susceptible Staphylococcus epidermidis; summary of the method: as §6
structure (smiles),measurement,setting,value
Cc1c(N2CC[C@@H]([C@H](C)N)C2)c(F)cc2c(=O)[nH]c(=O)n(C3CC3)c12,MIC50,[1],4 µg/mL
same,MIC90,[1],8 µg/mL
same,MIC50,[2],0.25 µg/mL
same,MIC90,[2],0.25 µg/mL
same,MIC50,[3],0.5 µg/mL
same,MIC90,[3],2 µg/mL
same,MIC,[4],0.06 µg/mL
same,MIC,[5],0.125 µg/mL
same,MIC50,[6],2 µg/mL
same,MIC90,[6],32 µg/mL
same,MIC50,[7],0.015 µg/mL
same,MIC90,[7],0.03 µg/mL
same,MIC50,[8],0.5 µg/mL
same,MIC90,[8],2 µg/mL
same,MIC50,[9],0.5 µg/mL
same,MIC90,[9],1 µg/mL
same,MIC50,[10],1 µg/mL
same,MIC90,[10],2 µg/mL
same,MIC50,[11],2 µg/mL
same,MIC90,[11],8 µg/mL
same,MIC,[12],0.06 µg/mL
same,MIC50,[13],0.25 µg/mL
same,MIC90,[13],0.25 µg/mL
same,MIC50,[14],0.5 µg/mL
same,MIC90,[14],1 µg/mL
same,MIC50,[15],1 µg/mL
same,MIC90,[15],4 µg/mL
same,MIC50,[16],2 µg/mL
same,MIC90,[16],16 µg/mL
same,MIC50,[17],0.06 µg/mL
same,MIC90,[17],0.125 µg/mL
same,MIC50,[18],0.03 µg/mL
same,MIC90,[18],0.06 µg/mL
same,MIC50,[19],8 µg/mL
same,MIC90,[19],64 µg/mL
same,MIC50,[20],8 µg/mL
same,MIC90,[20],64 µg/mL
same,MIC50,[21],2 µg/mL
same,MIC90,[21],4 µg/mL
same,MIC50,[22],2 µg/mL
same,MIC90,[22],4 µg/mL
same,MIC50,[23],16 µg/mL
same,MIC90,[23],32 µg/mL
same,MIC50,[24],0.5 µg/mL
same,MIC90,[24],1 µg/mL
same,MIC50,[25],0.5 µg/mL
same,MIC90,[25],2 µg/mL
same,MIC50,[26],2 µg/mL
same,MIC90,[26],16 µg/mL
same,MIC50,[27],16 µg/mL
same,MIC90,[27],32 µg/mL
same,MIC50,[28],0.125 µg/mL
same,MIC90,[28],0.5 µg/mL
same,MIC50,[29],0.03 µg/mL
same,MIC90,[29],0.06 µg/mL
same,MIC,[30],0.06 µg/mL
same,MIC,[31],2 µg/mL
same,MIC50,[32],0.5 µg/mL
same,MIC90,[32],1 µg/mL
same,MIC,[33],0.125 µg/mL
C[C@H]1NCc2cc(-c3ccc4c(=O)c(C(=O)O)cn(C5CC5)c4c3OC(F)F)ccc21 [GARENOXACIN],MIC50,[1],1 µg/mL
same,MIC90,[1],2 µg/mL
same,MIC50,[2],0.25 µg/mL
same,MIC90,[2],0.5 µg/mL
same,MIC50,[3],0.25 µg/mL
same,MIC90,[3],1 µg/mL
same,MIC,[4],0.015 µg/mL
same,MIC,[5],0.125 µg/mL
same,MIC50,[6],2 µg/mL
same,MIC90,[6],32 µg/mL
same,MIC50,[7],0.125 µg/mL
same,MIC90,[7],0.125 µg/mL
same,MIC50,[8],0.25 µg/mL
same,MIC90,[8],1 µg/mL
same,MIC50,[9],0.004 µg/mL
same,MIC90,[9],0.004 µg/mL
same,MIC50,[10],8 µg/mL
same,MIC90,[10],16 µg/mL
same,MIC50,[11],0.5 µg/mL
same,MIC90,[11],16 µg/mL
same,MIC,[12],0.125 µg/mL
same,MIC50,[13],0.06 µg/mL
same,MIC90,[13],0.06 µg/mL
same,MIC50,[14],0.015 µg/mL
same,MIC90,[14],0.03 µg/mL
same,MIC50,[15],2 µg/mL
same,MIC90,[15],4 µg/mL
same,MIC50,[16],0.125 µg/mL
same,MIC90,[16],2 µg/mL
same,MIC50,[17],0.25 µg/mL
same,MIC90,[17],0.25 µg/mL
same,MIC50,[18],0.125 µg/mL
same,MIC90,[18],0.25 µg/mL
same,MIC50,[19],2 µg/mL
same,MIC90,[19],> 64 µg/mL
same,MIC50,[20],1 µg/mL
same,MIC90,[20],64 µg/mL
same,MIC50,[21],0.03 µg/mL
same,MIC90,[21],0.125 µg/mL
same,MIC50,[22],0.03 µg/mL
same,MIC90,[22],0.125 µg/mL
same,MIC50,[23],2 µg/mL
same,MIC90,[23],4 µg/mL
same,MIC50,[24],0.004 µg/mL
same,MIC90,[24],0.004 µg/mL
same,MIC50,[25],0.25 µg/mL
same,MIC90,[25],1 µg/mL
same,MIC50,[26],0.125 µg/mL
same,MIC90,[26],2 µg/mL
same,MIC50,[27],2 µg/mL
same,MIC90,[27],4 µg/mL
same,MIC50,[28],0.03 µg/mL
same,MIC90,[28],0.06 µg/mL
same,MIC50,[29],0.03 µg/mL
same,MIC90,[29],0.125 µg/mL
same,MIC,[30],0.015 µg/mL
same,MIC,[31],0.25 µg/mL
same,MIC50,[32],0.03 µg/mL
same,MIC90,[32],0.03 µg/mL
same,MIC,[33],0.06 µg/mL
COc1c(N2CCNC(C)C2)c(F)cc2c(=O)c(C(=O)O)cn(C3CC3)c12 (stereo not given) [GATIFLOXACIN],MIC50,[1],1 µg/mL
same,MIC90,[1],8 µg/mL
same,MIC50,[2],0.5 µg/mL
same,MIC90,[2],1 µg/mL
same,MIC50,[3],0.25 µg/mL
same,MIC90,[3],0.5 µg/mL
same,MIC,[4],0.06 µg/mL
same,MIC,[5],0.015 µg/mL
same,MIC50,[6],0.25 µg/mL
same,MIC90,[6],32 µg/mL
same,MIC50,[7],0.25 µg/mL
same,MIC90,[7],0.25 µg/mL
same,MIC50,[8],0.25 µg/mL
same,MIC90,[8],0.5 µg/mL
same,MIC50,[9],0.004 µg/mL
same,MIC90,[9],0.008 µg/mL
same,MIC50,[10],32 µg/mL
same,MIC90,[10],64 µg/mL
same,MIC50,[11],0.25 µg/mL
same,MIC90,[11],4 µg/mL
same,MIC,[12],0.25 µg/mL
same,MIC50,[13],0.125 µg/mL
same,MIC90,[13],0.125 µg/mL
same,MIC50,[14],0.015 µg/mL
same,MIC90,[14],0.015 µg/mL
same,MIC50,[15],8 µg/mL
same,MIC90,[15],16 µg/mL
same,MIC50,[16],0.06 µg/mL
same,MIC90,[16],1 µg/mL
same,MIC50,[17],0.25 µg/mL
same,MIC90,[17],0.5 µg/mL
same,MIC50,[18],0.5 µg/mL
same,MIC90,[18],0.5 µg/mL
same,MIC50,[19],1 µg/mL
same,MIC90,[19],32 µg/mL
same,MIC50,[20],1 µg/mL
same,MIC90,[20],16 µg/mL
same,MIC50,[21],0.03 µg/mL
same,MIC90,[21],0.06 µg/mL
same,MIC50,[22],0.03 µg/mL
same,MIC90,[22],0.06 µg/mL
same,MIC50,[23],4 µg/mL
same,MIC90,[23],16 µg/mL
same,MIC50,[24],0.004 µg/mL
same,MIC90,[24],0.008 µg/mL
same,MIC50,[25],0.25 µg/mL
same,MIC90,[25],0.5 µg/mL
same,MIC50,[26],0.03 µg/mL
same,MIC90,[26],1 µg/mL
same,MIC50,[27],4 µg/mL
same,MIC90,[27],16 µg/mL
same,MIC50,[28],0.25 µg/mL
same,MIC90,[28],0.25 µg/mL
same,MIC50,[29],0.25 µg/mL
same,MIC90,[29],1 µg/mL
same,MIC,[30],0.06 µg/mL
same,MIC,[31],0.06 µg/mL
same,MIC50,[32],0.06 µg/mL
same,MIC90,[32],0.06 µg/mL
same,MIC,[33],0.125 µg/mL
